# PMC6605687 (The Journal of General Physiology, 2019)
# Where a chain is given by its changes, count along the chain named.
# Assays:
# rP2X2 Thr184Ser = target: T1, rP2X2 Thr184Ser (Rattus norvegicus, UniProt P49653, T184S); assay: Two-electrode voltage clamp, oocytes expressing rP2X2 Thr184Ser; assay type: cell-based
# T1 sequence (P49653 1-472 T184S): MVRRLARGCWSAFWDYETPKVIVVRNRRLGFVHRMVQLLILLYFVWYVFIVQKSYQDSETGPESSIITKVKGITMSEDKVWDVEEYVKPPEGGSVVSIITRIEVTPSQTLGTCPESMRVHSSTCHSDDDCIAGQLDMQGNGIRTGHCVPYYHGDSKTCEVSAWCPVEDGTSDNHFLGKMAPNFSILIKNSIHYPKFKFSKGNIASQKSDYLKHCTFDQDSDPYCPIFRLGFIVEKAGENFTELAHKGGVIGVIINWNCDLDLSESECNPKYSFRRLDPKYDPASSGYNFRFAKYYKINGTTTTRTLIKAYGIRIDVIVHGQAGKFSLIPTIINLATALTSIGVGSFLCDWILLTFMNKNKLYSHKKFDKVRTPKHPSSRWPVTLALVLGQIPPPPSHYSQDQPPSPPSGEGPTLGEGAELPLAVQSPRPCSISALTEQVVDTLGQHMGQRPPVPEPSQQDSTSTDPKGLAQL
# Procedure, shortened: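 Mutations were made by site-directed mutagenesis. Xenopus oocytes were injected with rP2X2 mRNA and incubated in L-15 at 18°C. Two-electrode voltage clamp was done 1–2 days later at −40 mV under ND96 perfusion (pH 7.4). ATP concentration-response currents were normalised and fitted to a one-component Hill equation for EC50 and Hill coefficient. Results are mean ± SEM, tested by one-way ANOVA with Dunnett's test against WT.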
# rP2X2-3T receptors = target: T2, rP2X2-3T receptors (Rattus norvegicus, UniProt P49653, C348T/C430T/C9T); assay: Single channel outside-out patch-clamp recordings, HEK-293 cells; assay type: cell-based; conditions: agonist 1 µM, mean ± SEM
# T2 sequence (P49653 1-472 C9T/C348T/C430T): T1 sequence (P49653 1-472 T184S) with C9T, S184T, C348T, C430T
# Procedure, shortened: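 HEK-293 cells were co-transfected by calcium phosphate with rP2X2-3T DNA plus GFP DNA to mark transfected cells, then recorded within 24 h. Outside-out patches were held at −120 mV. Pipette contained 147 NaF, 10 EGTA and 10 HEPES (mM, pH 7.3). Agonist at 1, 10 or 100 µM in extracellular saline (pH 7.3) was applied by fast perfusion for 10 s per 12-s sweep, at 1-min intervals. Amplitudes came from Gaussian fits to all-points histograms, with 2–5 sweeps averaged per patch.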
smiles,measurement,setting,value
"Nc1ncnc2c1ncn2[C@@H]1O[C@H](COP(=O)(O)OP(=O)(O)OP(=O)(O)O)[C@@H](O)[C@H]1O [ATP, Adenosine 5′-triphosphate]",EC50,rP2X2 Thr184Ser,26 ± 3 µM
same,Sensitivity to agonist (in words),rP2X2 Thr184Ser; Thr184Ser compared with WT,WT-like sensitivity
same,SDopen (SD of the open state amplitude),rP2X2-3T receptors,1.02 ± 0.1
